The text below walks through data of PMC9064382 (RSC Advances, 2019).

Molecules are shown by their SMILES.

As usually defined, the IC50 is the concentration needed to halve the response being measured. Read a low IC50 as greater potency in that assay.

The target of one data set is T1, hOAT3 (Homo sapiens, UniProt Q8TCC7).
T1 sequence (Q8TCC7 1-542): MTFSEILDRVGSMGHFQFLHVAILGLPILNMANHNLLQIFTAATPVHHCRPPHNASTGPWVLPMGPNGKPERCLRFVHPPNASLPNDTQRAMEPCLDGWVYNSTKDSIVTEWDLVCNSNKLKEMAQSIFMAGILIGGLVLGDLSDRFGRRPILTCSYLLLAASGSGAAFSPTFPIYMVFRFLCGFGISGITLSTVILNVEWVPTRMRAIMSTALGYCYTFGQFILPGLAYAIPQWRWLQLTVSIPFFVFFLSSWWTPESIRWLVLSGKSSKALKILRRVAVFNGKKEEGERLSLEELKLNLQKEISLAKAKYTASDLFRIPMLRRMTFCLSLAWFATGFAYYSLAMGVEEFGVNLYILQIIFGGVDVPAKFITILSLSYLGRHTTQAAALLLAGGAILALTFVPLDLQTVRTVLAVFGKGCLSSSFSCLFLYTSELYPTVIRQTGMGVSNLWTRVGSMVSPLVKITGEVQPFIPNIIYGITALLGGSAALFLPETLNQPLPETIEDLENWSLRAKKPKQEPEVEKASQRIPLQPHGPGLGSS
Kind of data set: Inhibition of 3H-ES uptake in hOAT3-transfected cells by liquorice ingredients. The data set is classed as in vitro ADME. The method in brief:
(§1)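 Transfected and mock cells were incubated 2 min at 37 °C with 200 nmol L−1 3H-ES plus test compound. The screen used a single 100 μmol L−1 concentration with reference inhibitors as positive controls, giving an inhibition rate (n = 3, mean ± sd). […] DMSO was <0.2%. Cells were stopped with cold DPBS, rinsed three times, lysed in 0.1 mol L−1 NaOH and counted by scintillation (dpm).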

For another data set, the target named is T2, hOCT2 (Homo sapiens, UniProt O15244).
T2 sequence (O15244 1-555): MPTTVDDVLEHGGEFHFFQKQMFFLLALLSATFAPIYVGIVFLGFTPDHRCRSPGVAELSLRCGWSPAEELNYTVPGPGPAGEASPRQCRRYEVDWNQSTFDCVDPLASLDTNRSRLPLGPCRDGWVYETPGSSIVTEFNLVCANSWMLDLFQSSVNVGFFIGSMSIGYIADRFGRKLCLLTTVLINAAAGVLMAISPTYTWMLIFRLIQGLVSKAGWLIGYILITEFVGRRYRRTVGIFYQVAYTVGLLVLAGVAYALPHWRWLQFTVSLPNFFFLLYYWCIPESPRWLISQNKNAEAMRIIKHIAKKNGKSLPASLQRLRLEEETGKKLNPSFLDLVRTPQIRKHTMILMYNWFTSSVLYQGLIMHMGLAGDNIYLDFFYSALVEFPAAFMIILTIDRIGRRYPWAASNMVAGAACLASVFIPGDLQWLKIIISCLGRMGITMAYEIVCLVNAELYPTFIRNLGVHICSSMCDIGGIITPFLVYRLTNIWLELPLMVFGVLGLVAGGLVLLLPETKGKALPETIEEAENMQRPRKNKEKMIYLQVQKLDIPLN
In words: Inhibition of 14C-TEA uptake in hOCT2-transfected cells by liquorice ingredients. The class given is in vitro ADME. The settings on record: for inhibitory rate on hOCT2: 100 μm, 5 μmol L^−1 14C-TEA, 5 min.

A further data set deals with T3, hOATP2B1 (Homo sapiens, UniProt O94956).
T3 sequence (O94956 1-709): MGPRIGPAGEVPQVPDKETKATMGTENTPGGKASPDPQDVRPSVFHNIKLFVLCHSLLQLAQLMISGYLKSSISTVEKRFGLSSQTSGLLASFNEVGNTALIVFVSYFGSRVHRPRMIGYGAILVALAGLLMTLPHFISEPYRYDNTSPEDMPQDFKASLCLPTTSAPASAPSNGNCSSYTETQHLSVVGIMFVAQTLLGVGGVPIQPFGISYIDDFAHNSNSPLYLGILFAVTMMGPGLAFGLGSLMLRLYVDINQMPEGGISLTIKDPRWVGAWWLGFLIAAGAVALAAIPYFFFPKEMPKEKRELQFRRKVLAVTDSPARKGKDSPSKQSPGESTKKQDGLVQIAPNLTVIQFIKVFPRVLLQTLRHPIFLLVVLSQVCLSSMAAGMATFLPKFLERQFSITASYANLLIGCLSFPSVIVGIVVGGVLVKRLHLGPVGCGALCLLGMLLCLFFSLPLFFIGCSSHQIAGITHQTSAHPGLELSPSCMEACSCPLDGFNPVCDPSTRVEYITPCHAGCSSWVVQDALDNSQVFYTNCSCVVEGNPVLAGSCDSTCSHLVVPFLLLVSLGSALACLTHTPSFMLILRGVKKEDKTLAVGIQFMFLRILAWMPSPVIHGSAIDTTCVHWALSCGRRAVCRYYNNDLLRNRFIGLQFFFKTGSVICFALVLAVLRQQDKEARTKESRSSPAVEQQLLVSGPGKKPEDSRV
The data set is classed as in vitro ADME. The note with it: for inhibition of hOATP2B1: screening at 100 μm. The essentials: as §1

The target of a further data set is T4, hOCT1 (Homo sapiens, UniProt O15245).
T4 sequence (O15245 1-554): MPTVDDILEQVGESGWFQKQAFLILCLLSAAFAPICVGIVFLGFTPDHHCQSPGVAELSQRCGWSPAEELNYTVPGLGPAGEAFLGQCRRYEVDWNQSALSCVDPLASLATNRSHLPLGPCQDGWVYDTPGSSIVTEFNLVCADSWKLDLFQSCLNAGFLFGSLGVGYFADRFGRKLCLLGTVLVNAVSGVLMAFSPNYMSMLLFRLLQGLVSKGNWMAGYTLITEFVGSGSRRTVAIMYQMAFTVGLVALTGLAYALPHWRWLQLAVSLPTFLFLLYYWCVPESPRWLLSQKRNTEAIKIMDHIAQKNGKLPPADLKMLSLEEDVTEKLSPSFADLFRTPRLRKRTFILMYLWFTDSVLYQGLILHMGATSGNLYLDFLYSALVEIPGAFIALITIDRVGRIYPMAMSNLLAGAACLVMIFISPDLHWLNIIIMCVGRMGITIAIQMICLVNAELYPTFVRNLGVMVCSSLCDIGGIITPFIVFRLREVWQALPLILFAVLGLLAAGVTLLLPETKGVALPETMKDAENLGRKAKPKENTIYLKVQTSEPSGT
In words: Uptake of aconitum alkaloids in hOCT1-transfected cells vs mock. The settings on record: 10 μm, 5 min. The data set is classed as in vitro ADME.

Data set [1] is classed as in vivo, Sprague-Dawley (SD) rats. The note with it: pretreatment with the named substance, rats.
Data set [2] concerns the target T5, hOATP1B3 (Homo sapiens, UniProt Q9NPD5).
T5 sequence (Q9NPD5 1-702): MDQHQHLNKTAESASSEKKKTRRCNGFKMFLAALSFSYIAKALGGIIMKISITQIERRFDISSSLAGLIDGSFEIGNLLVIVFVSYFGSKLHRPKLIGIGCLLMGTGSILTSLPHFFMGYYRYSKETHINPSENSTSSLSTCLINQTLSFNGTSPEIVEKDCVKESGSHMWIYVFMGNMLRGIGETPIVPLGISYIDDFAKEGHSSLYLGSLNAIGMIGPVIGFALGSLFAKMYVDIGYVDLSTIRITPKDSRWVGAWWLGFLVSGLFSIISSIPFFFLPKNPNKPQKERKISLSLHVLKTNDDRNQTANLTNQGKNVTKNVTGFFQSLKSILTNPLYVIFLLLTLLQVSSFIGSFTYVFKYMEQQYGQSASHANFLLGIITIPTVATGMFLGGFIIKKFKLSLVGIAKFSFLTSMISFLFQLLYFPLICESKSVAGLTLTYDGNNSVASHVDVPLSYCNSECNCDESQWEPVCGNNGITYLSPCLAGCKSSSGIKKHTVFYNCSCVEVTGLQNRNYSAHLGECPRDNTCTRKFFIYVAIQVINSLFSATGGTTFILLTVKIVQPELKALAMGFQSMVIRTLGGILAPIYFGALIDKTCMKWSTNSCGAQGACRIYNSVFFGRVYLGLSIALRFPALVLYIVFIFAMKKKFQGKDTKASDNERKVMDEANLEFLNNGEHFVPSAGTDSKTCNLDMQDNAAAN
Kind of data set: Uptake of aconitum alkaloids in hOATP1B3-transfected HEK293 cells vs mock. The note with it: 10 μm, 2 min, HEK293-hOATP1B3 vs mock. The data set is classed as in vitro ADME.

In data set [3] the target is T6, hOATP1B1 (Homo sapiens, UniProt Q9Y6L6).
T6 sequence (Q9Y6L6 1-691): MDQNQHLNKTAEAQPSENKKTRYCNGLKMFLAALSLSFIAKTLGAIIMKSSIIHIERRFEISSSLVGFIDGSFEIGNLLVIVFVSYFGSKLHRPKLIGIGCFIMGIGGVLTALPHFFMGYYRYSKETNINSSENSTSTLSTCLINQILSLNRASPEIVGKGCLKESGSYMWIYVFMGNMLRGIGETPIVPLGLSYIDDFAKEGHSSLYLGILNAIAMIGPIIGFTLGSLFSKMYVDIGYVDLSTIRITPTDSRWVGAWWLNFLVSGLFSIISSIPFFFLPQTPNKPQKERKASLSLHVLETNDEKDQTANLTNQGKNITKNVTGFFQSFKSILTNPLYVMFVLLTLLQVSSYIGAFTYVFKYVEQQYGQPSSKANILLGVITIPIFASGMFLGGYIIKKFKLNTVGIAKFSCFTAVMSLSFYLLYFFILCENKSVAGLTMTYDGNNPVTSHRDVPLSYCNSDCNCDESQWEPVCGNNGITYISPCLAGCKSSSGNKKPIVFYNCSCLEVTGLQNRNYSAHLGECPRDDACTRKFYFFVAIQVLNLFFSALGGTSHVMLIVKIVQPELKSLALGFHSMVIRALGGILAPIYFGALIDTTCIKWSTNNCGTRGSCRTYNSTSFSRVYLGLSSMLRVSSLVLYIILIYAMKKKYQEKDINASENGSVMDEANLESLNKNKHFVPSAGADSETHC
Kind of data set: Uptake of aconitum alkaloids in hOATP1B1-transfected HEK293 cells vs mock. The data set is classed as in vitro ADME. The note with it: 10 μm, 2 min. The method in brief: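 HEK293-hOATP1B1 and mock cells were grown in DMEM with 10% FBS, seeded at 2 × 10^5/well and cultured 48 h. They were rinsed, preincubated 10 min at 37 °C in DPBS pH 7.4, then exposed to the alkaloid for 2 min at 37 °C. After three ice-cold DPBS rinses and methanol lysis, supernatants were measured by UPLC-MS/MS (positive MRM, sinomenine internal standard). Results were normalised to BCA protein; n = 3, t-test versus mock.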

In data set [4] the target is T6, hOATP1B1. The class given is in vitro ADME. The settings on record: screening at 100 μm.
In data set [5] the target is T5, hOATP1B3. The data set is classed as in vitro ADME. The note with it: screening at 100 μm.

`CC1(C)[C@@H](O)CC[C@]2(C)[C@H]3C(=O)C=C4[C@@H]5C[C@@](C)(C(=O)O)CC[C@]5(C)CC[C@@]4(C)[C@]3(C)CC[C@@H]12` [glycyrrhetinic acid]: the figures for the half-inhibitory concentration (IC50) against hOAT3, at hOCT2 and on hOATP2B1 were 1830 nM, 7410 nM and 1070 nM, respectively. Besides, the “inhibitory rate on hOCT2” value against hOCT2 turned out to be 80.17%. Also, the “inhibition of hOATP2B1” value on hOATP2B1 is listed as “strong inhibitors”.
Take `COC[C@@]12CC[C@H](OC)[C@]34C(C([C@H](OC)[C@H]13)[C@]1(OC(C)=O)[C@H]3[C@@H](OC(=O)c5ccccc5)[C@](O)(C[C@H]34)[C@@H](OC)[C@@H]1O)N(C)C2` [hypaconitine]: on hOCT1, the “concentration in HEK293–hOCT1, fold higher than control” value is given as about 3.3 fold.
As for `C=C[C@H]1C[N@@]2CC[C@H]1C[C@@H]2[C@@H](O)c1ccnc2ccc(OC)cc12` [quinidine, reference compound], the “Tmax of aconitine in the liver” value in [1] is recorded as “postponed”.
Turning to `COC[C@]12CN(C)[C@@H]3[C@@H]4[C@H](OC)[C@H]1[C@@]3([C@@H](OC)C[C@H]2O)[C@@H]1C[C@@]2(O)[C@H](OC(=O)c3ccccc3)[C@@H]1[C@]4(OC(C)=O)[C@@H](O)[C@@H]2OC` [mesaconitine], the “concentration in HEK293–hOCT1, fold higher than control” value at hOCT1 was “roughly 1.9 fold”. Further, the “concentration in hOATP1B3-transfected cells, fold of HEK293 mock cells” value on hOATP1B3 [2] was about 3.4 fold. On hOATP1B1 [3], the “concentration in hOATP1B1-transfected cells, fold of HEK293 mock cells” value is “approximately 2.7 fold”.
In the case of `O=C(/C=C/c1ccc(O)cc1)c1ccc(O)cc1O` [isoliquiritigenin], the values for the IC50 at hOAT3 and against hOCT2 were 2180 nM and 31400 nM, respectively.
For the compound `COC[C@]12CN(C)C3[C@@H]4[C@H](OC)[C@H]1[C@@]3([C@@H](OC)C[C@H]2O)[C@@H]1C[C@@]2(O)[C@H](OC(=O)c3ccccc3)[C@@H]1[C@]4(O)[C@@H](O)[C@@H]2OC` [benzoylmesaconitine], the “concentration in HEK293–hOCT1, fold higher than control” value at hOCT1 is given as about 2.2 fold.
Still for that read-out and setting: in the case of `COC[C@@]12CC[C@H](OC)[C@]34C([C@H]([C@H](OC)[C@H]13)[C@]1(O)[C@H]3[C@@H](OC(=O)c5ccccc5)[C@](O)(C[C@H]34)[C@@H](OC)[C@@H]1O)N(C)C2` [benzoylhypaconitine] it was about 3.7 fold; in that of `CCN1C[C@]2(COC)[C@H](O)C[C@H](OC)[C@@]34[C@@H]5C[C@@]6(O)[C@H](OC(=O)c7ccccc7)[C@@H]5[C@@](O)([C@@H]([C@H](OC)[C@H]23)[C@@H]14)[C@@H](O)[C@@H]6OC` [benzoylaconitine], about 2.3 fold.
Regarding `O=C(/C=C/c1ccc(O[C@@H]2O[C@H](CO)[C@@H](O)[C@H](O)[C@H]2O)cc1)c1ccc(O)cc1O` [isoliquiritin], the “inhibition of hOATP1B1” value on hOATP1B1 [4] is reported as “strong inhibitors”. On hOCT2, the “inhibitory rate on hOCT2” value was 71.9%. The “inhibition of hOATP1B3” value against hOATP1B3 [5] is “strong inhibitors”. Besides, on hOATP2B1, the “inhibition of hOATP2B1” value is recorded as “strong inhibitors”.
